Data set [1] can be described thus: Cmax in Crl:CD(SD) rat at 0.1 mg/kg, po by LC-MS/MS analysis. The class given is ADME, organism-based. The following applies: in vivo. Set-up: dose 0.1 mg/kg, route oral. The procedure, abridged: (§1)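 Single intravenous or oral dose of 0.1 mg/kg to male Crl:CD(SD) rats and to monkeys. Values are means of three animals with SD.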
Data set [2] in a line: AUC (infinity) in cynomolgus monkey at 0.1 mg/kg, po by LC-MS/MS analysis. More on the design: dose 0.1 mg/kg, route oral, time infinity. The conditions noted are these: in vivo. In kind it is ADME, organism-based, Macaca fascicularis. The essentials:
as §1

Data set [3] in a line: Plasma concentration in unrestrained conscious cynomolgus monkey at 1 mg/kg, po measured at 4 hrs. In kind it is ADME, organism-based, Macaca fascicularis. The essentials: (§2)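 Single oral dose of 1, 10 or 100 mg/kg to unrestrained conscious monkeys. Heart rate was followed from 4 to 24 h after dosing and its decrease expressed against the pretreatment value. Plasma concentration was sampled at 4 and 24 h.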

Data set [4] has as its target T1, Sphingosine 1-phosphate receptor 2 (Homo sapiens, UniProt O95136). Description: Agonist activity at human S1P2 receptor expressed in CHO-K1 cells assessed as increase in S1P-stimulated calcium influx preincubated for 5 mins followed by S1P stimulation measured every 3 secs by fluorescence method. The class given is functional, cell-based.
The nature of data set [5]: Plasma concentration in unrestrained conscious cynomolgus monkey at 100 mg/kg, po measured at 24 hrs. The class given is ADME, organism-based, Macaca fascicularis. The essentials: as §2
Data set [6] has as its target Sphingosine 1-phosphate receptor 3 (Homo sapiens, UniProt Q99500). In words: Agonist activity at human S1P3 receptor expressed in CHO-K1 cells assessed as increase in S1P-stimulated calcium influx preincubated for 5 mins followed by S1P stimulation measured every 3 secs by fluorescence method. In kind it is cell-based.
For data set [7], the system named is Cynomolgus monkey. In words: Toxicity in unrestrained conscious cynomolgus monkey assessed as decrease in heart rate at 100 mg/kg, po administered as single dose measured after 4 to 24 hrs. The conditions noted are these: in vivo. In kind it is organism-based, Macaca fascicularis. The essentials:
as §2

A further data set relates to Mus musculus. In words: Decrease in peripheral lymphocyte levels in po dosed BALB/c mouse at 4 hrs by automated hematology analyzer. In kind it is functional. The procedure, abridged:
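Compound given orally to 6-week-old male BALB/c mice. At 4 or 24 h, blood was taken from the abdominal aorta under ether anaesthesia and lymphocytes counted on an automated haematology analyser. Counts expressed as % of the vehicle-group mean; ED50 is the dose lowering counts to 50%. One experiment, five mice.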

The subject of data set [8] is Cynomolgus monkey. Description: Decrease in peripheral lymphocyte levels in unrestrained conscious cynomolgus monkey at 0.01 to 0.03 mg/kg, po administered as single dose measured after 4 to 24 hrs by automated hematology analyzer. The class given is functional, organism-based. The conditions noted are these: Macaca fascicularis. The procedure, abridged:
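Single oral doses of 0.01 and 0.03 mg/kg to monkeys. Peripheral lymphocyte counts were followed from 4 to 24 h after administration.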

In data set [9] the target is T1, Sphingosine 1-phosphate receptor 2. Description: Displacement of [33P]-S1P from human S1P2 receptor expressed in CHO-K1 cells after 60 mins by scintillation counting method. In kind it is cell-based.
Data set [10] relates to Cynomolgus monkey. In words: Toxicity in unrestrained conscious cynomolgus monkey assessed as decrease in heart rate at 100 mg/kg, po administered as single dose measured at 4 hrs relative to control. The class given is organism-based, Macaca fascicularis. Set-up: scale not given: the % may be the effect or the level left. The conditions noted are these: in vivo. The procedure, abridged:
as §2

SMILES strings stand for the structures. The source made the active and inactive calls. The calls are words filed in the database; no cut-off is given here.

T1 sequence (O95136 whole entry): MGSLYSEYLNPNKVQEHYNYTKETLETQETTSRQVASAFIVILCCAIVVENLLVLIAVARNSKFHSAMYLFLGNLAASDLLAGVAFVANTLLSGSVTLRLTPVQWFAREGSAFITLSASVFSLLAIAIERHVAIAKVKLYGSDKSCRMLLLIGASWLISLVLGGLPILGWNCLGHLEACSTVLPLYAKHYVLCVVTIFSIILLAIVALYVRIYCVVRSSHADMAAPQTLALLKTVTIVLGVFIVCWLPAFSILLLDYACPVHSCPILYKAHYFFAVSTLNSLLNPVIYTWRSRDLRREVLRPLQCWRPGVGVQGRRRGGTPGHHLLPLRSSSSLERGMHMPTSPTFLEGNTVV
Chain of Sphingosine 1-phosphate receptor 3 (Q99500 whole entry): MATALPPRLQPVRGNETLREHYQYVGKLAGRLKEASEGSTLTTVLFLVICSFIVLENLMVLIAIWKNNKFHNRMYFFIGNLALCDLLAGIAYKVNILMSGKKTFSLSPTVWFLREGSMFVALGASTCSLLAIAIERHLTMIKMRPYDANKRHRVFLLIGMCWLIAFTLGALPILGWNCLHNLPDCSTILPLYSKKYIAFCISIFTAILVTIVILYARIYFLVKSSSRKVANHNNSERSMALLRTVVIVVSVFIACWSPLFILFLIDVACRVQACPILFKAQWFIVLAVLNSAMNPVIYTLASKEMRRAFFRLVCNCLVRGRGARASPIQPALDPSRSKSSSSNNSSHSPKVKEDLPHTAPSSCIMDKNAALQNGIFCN

In the case of `CCCc1ccc(COc2ccc3c(c2)CCC(CN2CC(C(=O)O)C2)=C3C)c(OC)c1`, the maximum concentration (Cmax) in data set [1] was 7.47 ng/mL. The molecule further registered an AUC(0-inf) in data set [2] of 1090 ng·h/mL. Moreover, in data set [3], the concentration at 4 h is 320 ng/mL. In addition, the EC50 in data set [4] and in data set [6] was above 30 µM in each case. In [5], this molecule yielded a concentration at 24 h of 11100 ng/mL. The Activity entry in the data set with Cynomolgus monkey [7] was “Toxic”; in the data set on Cynomolgus monkey [10], 19%. The ED50 in the data set on Mus musculus is 0.018 mg/kg. For the same molecule, the outcome in the data set on Cynomolgus monkey [8] was Active. This molecule came in with a Ki in data set [9] above 5.45 µM.

By Cmax is commonly meant the peak of the concentration-time curve. What is called AUC(0-inf) is total exposure, with the tail of the curve extrapolated. One may read the EC50 as the concentration that produces a half-maximal response. For orientation: ED50 means the dose that gives a 50% effect, or the effect in half of the subjects. As a reminder, the Ki is a measure of affinity in units of concentration, obtained from inhibition or displacement.

The values above are taken from ChEMBL document CHEMBL4028892, “Discovery of a 1-Methyl-3,4-dihydronaphthalene-Based Sphingosine-1-Phosphate (S1P) Receptor Agonist Ceralifimod (ONO-4641). A S1P1 and S1P5 Selective Agonist for the Treatment of Autoimmune Diseases” (J Med Chem, 2017).
